What all share (format): functional
Experiment [1] concerns Mycobacterium tuberculosis. Briefly: In vitro inhibitory activity against Mycobacterium tuberculosis (strain type-ATCC 35828)at pH 5.8. The procedure, abridged: (§1)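 Middlebrook 7H10 agar plus 10% OADC at pH 5.8 in compartmented plates, with serial twofold dilutions from 200 to 3.12 µg/mL. Plates were prepared 24–48 h before use and stored at 4 °C. A drug-free compartment was included per isolate. Incubation was 37 °C for 4 weeks. MIC was the lowest level producing 99% (2 log) inhibition of growth.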

In experiment [2] the test system is Mycobacterium kansasii. Briefly: In vitro inhibitory activity against Mycobacterium kansasii (strain type-SWK)at pH 5.8. In outline: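 Pyrazinamide-resistant isolate SWK tested on Middlebrook 7H10 agar plus 10% OADC adjusted to pH 5.8. Compartmented plates hold 2-fold dilutions from 200 to 3.12 µg/mL, prepared 24–48 h before use and kept at 4 °C, with a drug-free compartment. Incubation was 37 °C for 4 weeks. MIC is the lowest level causing 99% (2 log) growth inhibition.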

In experiment [3] the test system is Mycobacterium tuberculosis. The experiment can be described thus: In vitro activity against Mycobacterium strain GLA (Mycobacterium tuberculosis). Conditions: Mycobacterium tuberculosis; read-out: MIC.
The subject of experiment [4] is Mycobacterium tuberculosis. Briefly: In vitro inhibitory activity against Mycobacterium tuberculosis (strain type-ATCC 35828) pH 6.6. The procedure, abridged: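 Twofold serial dilutions (200–3.12 µg/mL) in 7H10 agar with 10% OADC enrichment at pH 6.6, in compartmented plates. Plates were stored at 4 °C and used within 24–48 h. A no-drug compartment served as control for each isolate. Plates were incubated for 4 weeks at 37 °C. MIC was the lowest concentration giving 99% (2 log) growth inhibition.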

Experiment [5] relates to Mycobacterium tuberculosis. The experiment can be described thus: In vitro inhibitory activity against Mycobacterium tuberculosis (strain type-H37Rv) at pH 5.8. The procedure, abridged:
as §1

For experiment [6], the system named is Mycobacterium tuberculosis. The experiment can be described thus: In vitro activity against Mycobacterium strain BUR (Mycobacterium tuberculosis). In outline: (§2)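 Agar dilution in compartmented plates of Middlebrook 7H10 agar with 10% OADC, adjusted to pH 5.8 or pH 6.6. Twofold compound dilutions spanned 200–3.12 µg/mL. Plates were made 24–48 h ahead and held at 4 °C. MIC (µg/mL) was the lowest concentration giving 99% (2 log) growth inhibition.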

Experiment [7] concerns Mycobacterium tuberculosis. Briefly: In vitro activity against Mycobacterium strain DUB (Mycobacterium tuberculosis). Conditions: Mycobacterium tuberculosis; read-out: MIC.
The subject of experiment [8] is Mycobacterium tuberculosis. Briefly: In vitro activity against Mycobacterium strain ATCC 35828 (Mycobacterium tuberculosis). The procedure, abridged:
as §2

Experiment [9] deals with Mycobacterium tuberculosis. Briefly: In vitro activity against Mycobacterium strain BAK (Mycobacterium tuberculosis). Conditions: Mycobacterium tuberculosis; read-out: MIC.
Experiment [10] concerns Mycobacterium kansasii. Briefly: In vitro inhibitory activity against Mycobacterium kansasii (strain type-SWK) pH 6.6. In outline:
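MIC for pyrazinamide-resistant isolate SWK by agar dilution in Middlebrook 7H10 with 10% OADC at pH 6.6. Serial 2-fold dilutions run 200–3.12 µg/mL in compartmented plates prepared 24–48 h in advance and stored at 4 °C. A drug-free control is included. Plates were held at 37 °C for 4 weeks. The endpoint is 99% (2 log) inhibition of growth.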

Experiment [11] concerns Mycobacterium tuberculosis. Briefly: In vitro activity against Mycobacterium strain WOO (Mycobacterium tuberculosis). In outline: as §2
Experiment [12] deals with Mycobacterium tuberculosis. Briefly: In vitro activity against Mycobacterium strain LEL (Mycobacterium tuberculosis). The following applies: Mycobacterium tuberculosis; read-out: MIC.
Experiment [13] deals with Mycobacterium kansasii. Briefly: In vitro activity against Mycobacterium strain SWK (Mycobacterium kansasii). In outline:
(§3)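 Agar dilution MIC against pyrazinamide-resistant clinical isolates on Middlebrook 7H10 agar with 10% OADC at pH 5.8 or pH 6.6. Serial 2-fold dilutions span 200–3.12 µg/mL in compartmented plates made 24–48 h ahead and stored at 4 °C. Each isolate has a drug-free control. Plates were incubated at 37 °C for 4 weeks. MIC is the lowest concentration giving 99% (2 log) growth inhibition.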

Experiment [14] deals with Mycobacterium tuberculosis. Briefly: In vitro activity against Mycobacterium strain ING (Mycobacterium tuberculosis). The procedure, abridged: as §2
Experiment [15] concerns Mycobacterium tuberculosis. The experiment can be described thus: In vitro activity against Mycobacterium strain DOU (Mycobacterium tuberculosis). The procedure, abridged: as §2
The subject of experiment [16] is Mycobacterium tuberculosis. The experiment can be described thus: In vitro activity against Mycobacterium strain CES (Mycobacterium tuberculosis). The procedure, abridged: as §2
Experiment [17] relates to Mycobacterium tuberculosis. Briefly: In vitro activity against Mycobacterium strain SMA (Mycobacterium tuberculosis). Conditions: Mycobacterium tuberculosis; read-out: MIC.
Experiment [18] concerns Mycobacterium tuberculosis. The experiment can be described thus: In vitro activity against Mycobacterium strain DOL (Mycobacterium tuberculosis). Conditions: Mycobacterium tuberculosis; read-out: MIC.
Experiment [19] concerns Mycobacterium kansasii. Briefly: In vitro activity against Mycobacterium strain SCH (Mycobacterium kansasii). In outline: as §3
Experiment [20] has as its system Mycobacterium tuberculosis. The experiment can be described thus: In vitro inhibitory activity against Mycobacterium tuberculosis (strain type-H37Rv) at pH 6.6. Conditions: Mycobacterium tuberculosis; read-out: MIC.
Experiment [21] deals with Mycobacterium tuberculosis. The experiment can be described thus: In vitro activity against Mycobacterium tuberculosis (strain type-BUR) at pH 5.8. In outline: as §1
The test system of experiment [22] is Mycobacterium tuberculosis. Briefly: In vitro activity against Mycobacterium strain MCQ (Mycobacterium tuberculosis). The procedure, abridged:
as §2

Molecules are shown by their SMILES. ≈ marks a conversion by molar mass, not a printed value.

Consider `CN(C)CCOC(=O)c1cnccn1`, for which the minimum inhibitory concentration (MIC) (as a rule, the lowest concentration found to suppress growth) in experiment [1] is 25 µg/mL (≈ 128 µM); in the experiment with Mycobacterium kansasii [2], 200 µg/mL (≈ 1020 µM); in [3] it was 25 µg/mL (≈ 128 µM); in experiment [4], greater than 200 µg/mL; in experiment [5], 12.5 µg/mL (≈ 64 µM); in experiment [6], 25 µg/mL (≈ 128 µM). Besides, the MIC was 25 µg/mL (≈ 128 µM) in [7]; 50 µg/mL (≈ 256 µM) in [8]; 25 µg/mL (≈ 128 µM) in experiment [9]; greater than 200 µg/mL against Mycobacterium kansasii [10]; 25 µg/mL (≈ 128 µM) in experiment [11]; 25 µg/mL (≈ 128 µM) in experiment [12]. The MIC in the experiment with Mycobacterium kansasii [13] stood at 100 µg/mL (≈ 512 µM); in [14], 25 µg/mL (≈ 128 µM); in experiment [15], 25 µg/mL (≈ 128 µM); in experiment [16], 25 µg/mL (≈ 128 µM); in [17] it was 25 µg/mL (≈ 128 µM); in [18] it was 12.5 µg/mL (≈ 64 µM). Also, the MIC in the experiment on Mycobacterium kansasii [19] was found to be 50 µg/mL (≈ 256 µM); in [20] it was 100 µg/mL (≈ 512 µM); in experiment [21], 25 µg/mL (≈ 128 µM); in experiment [22] it was 25 µg/mL (≈ 128 µM).

The values above are taken from ChEMBL document CHEMBL1125418, “Antimycobacterial activity of a series of pyrazinoic acid esters” (1992).
